# Measured values as given in ChEMBL document CHEMBL1130314, “Examination of the role of the acidic hydrogen in imparting selectivity of 7-(aminosulfonyl)-1,2,3,4-tetrahydroisoquinoline (SK&F 29661) toward inhibition of phenylethanolamine N-methyltransferase vs the alpha 2-adrenoceptor” (J Med Chem, 1997).
# How the values were obtained:
# [1] = Dissociation constant was determined; assay type: physicochemical
# [2] = biological target: T1, Adrenergic receptor alpha-2 (Rattus norvegicus, UniProt P22086+P19328+P22909); assay: Inhibition of [3H]clonidine binding to Alpha-2 adrenergic receptor; assay type: protein assay
# T1 sequence (P22086 whole entry): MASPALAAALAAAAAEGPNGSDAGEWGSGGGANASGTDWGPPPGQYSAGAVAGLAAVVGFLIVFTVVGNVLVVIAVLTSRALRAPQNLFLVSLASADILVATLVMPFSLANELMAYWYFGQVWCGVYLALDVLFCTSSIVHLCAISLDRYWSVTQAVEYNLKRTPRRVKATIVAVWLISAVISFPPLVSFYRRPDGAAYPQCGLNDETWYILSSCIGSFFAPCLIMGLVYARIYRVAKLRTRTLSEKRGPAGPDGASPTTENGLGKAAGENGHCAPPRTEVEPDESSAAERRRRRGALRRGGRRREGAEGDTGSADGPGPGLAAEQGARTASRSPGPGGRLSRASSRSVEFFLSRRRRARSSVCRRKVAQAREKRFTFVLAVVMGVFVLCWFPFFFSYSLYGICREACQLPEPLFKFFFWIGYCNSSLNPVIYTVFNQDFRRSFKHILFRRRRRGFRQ
# T1 sequence (P19328 whole entry): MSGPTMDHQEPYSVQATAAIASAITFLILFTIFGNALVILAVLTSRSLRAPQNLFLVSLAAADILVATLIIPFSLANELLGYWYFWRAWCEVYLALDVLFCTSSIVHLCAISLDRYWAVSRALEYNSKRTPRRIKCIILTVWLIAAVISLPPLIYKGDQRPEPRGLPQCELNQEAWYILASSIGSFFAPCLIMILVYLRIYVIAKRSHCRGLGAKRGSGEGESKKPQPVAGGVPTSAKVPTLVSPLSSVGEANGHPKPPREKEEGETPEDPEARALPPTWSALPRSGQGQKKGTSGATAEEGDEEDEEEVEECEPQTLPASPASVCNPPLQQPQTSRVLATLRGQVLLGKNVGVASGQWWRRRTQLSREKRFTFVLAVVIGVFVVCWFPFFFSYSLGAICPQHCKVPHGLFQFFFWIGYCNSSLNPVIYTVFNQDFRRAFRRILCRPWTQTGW
# T1 sequence (P22909 whole entry): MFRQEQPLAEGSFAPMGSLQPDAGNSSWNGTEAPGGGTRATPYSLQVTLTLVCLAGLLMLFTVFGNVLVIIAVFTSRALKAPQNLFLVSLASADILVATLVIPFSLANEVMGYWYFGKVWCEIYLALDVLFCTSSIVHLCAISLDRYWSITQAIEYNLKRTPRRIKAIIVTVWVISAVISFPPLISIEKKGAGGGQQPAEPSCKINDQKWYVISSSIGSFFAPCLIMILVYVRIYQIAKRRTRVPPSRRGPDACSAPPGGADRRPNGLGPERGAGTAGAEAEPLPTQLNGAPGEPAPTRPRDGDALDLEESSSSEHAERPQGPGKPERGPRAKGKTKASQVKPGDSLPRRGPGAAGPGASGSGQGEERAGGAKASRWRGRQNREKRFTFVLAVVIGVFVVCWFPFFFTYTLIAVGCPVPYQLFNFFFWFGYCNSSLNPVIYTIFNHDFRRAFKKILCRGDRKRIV
# In short: (§1)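 Cortex from male Sprague-Dawley rats, homogenized and washed three times by centrifugation (50000g) in 50 mM Tris·HCl pH 7.7. Incubated with 4.0 nM (final) [3H]clonidine for 30 min at 25 °C. Bound ligand collected by rapid filtration and counted. Nonspecific binding defined with 2 µM phentolamine. Quadruplicates at 5 inhibitor concentrations over a 16-fold range.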
# [3] = Selectivity was expressed as the ratio is Ki of alpha 2-Adrenoceptor to that of PNMT
# [4] = biological target: T2, Phenylethanolamine N-methyltransferase (Bos taurus, UniProt P10938); assay: Inhibition of Phenylethanolamine N-methyl-transferase (PNMT)
# T2 sequence (P10938 whole entry): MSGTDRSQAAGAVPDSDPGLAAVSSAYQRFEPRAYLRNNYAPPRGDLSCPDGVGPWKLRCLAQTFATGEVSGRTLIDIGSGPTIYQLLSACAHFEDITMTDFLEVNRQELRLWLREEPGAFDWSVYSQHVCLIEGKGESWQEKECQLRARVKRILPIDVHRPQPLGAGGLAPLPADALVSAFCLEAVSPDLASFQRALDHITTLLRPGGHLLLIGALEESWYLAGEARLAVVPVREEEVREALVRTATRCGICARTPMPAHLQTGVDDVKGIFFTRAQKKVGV
# In short: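 Bovine adrenal PNMT, purified through isoelectric precipitation. Radiochemical assay in phosphate buffer pH 8.0 with unlabeled AdoMet plus [methyl-3H]AdoMet, with phenylethanolamine as the variable substrate. Incubated 30 min at 37 °C, then quenched with borate pH 10.0. Product extracted into toluene–isoamyl alcohol (7:3) and scintillation counted. Duplicates at three inhibitor concentrations over a 5-fold range. Ki from hyperbolic fit; mode checked by 1/V vs 1/S plots.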
# [5] = Selectivity was expressed as the ratio is Ki of alpha 2-Adrenoceptor to tht of PNMT
# [6] = biological target: T1, Adrenergic receptor alpha-2; assay: Ability to inhibit binding of [3H]clonidine at the Alpha-2 adrenergic receptor; assay type: protein assay; in short: as §1
SMILES,pKa [1],Ki [2],Selectivity ratio [3],Ki [4],Selectivity ratio [5],Ki [6]
Oc1ccc2c(c1)CNCC2,10,2.2 µM,0.85,,,
CS(=O)(=O)Nc1ccc2c(c1)CNCC2,9,11 µM,,48 µM,0.23,
CS(=O)(=O)NCc1ccc2c(c1)CNCC2,11.9,18 µM,,330 µM,0.055,
COc1ccc2c(CN)cccc2c1,,4.6 µM,,15 µM,0.31,
CS(=O)(=O)N(c1ccc2c(c1)CNCC2)S(C)(=O)=O,,190 µM,,4500 µM,0.042,
COc1ccc2c3c(ccc2c1)CCNC3,,0.84 µM,,1.4 µM,0.6,
CNS(=O)(=O)c1ccc2c(c1)CNCC2,11.4,130 µM,,4.6 µM,28,
O=S(=O)(Nc1ccc(Cl)cc1)c1ccc2c(c1)CNCC2,7.8,6.3 µM,,2.6 µM,2.4,
Oc1ccc2c3c(ccc2c1)CCNC3,10,0.078 µM,,0.98 µM,0.08,
NCc1cccc2ccccc12,,1.6 µM,,4.7 µM,0.34,
Clc1ccc2c(c1Cl)CNCC2,,,,0.2 µM,,[…]
NCc1cccc2cc(O)ccc12,10,2.1 µM,,8.4 µM,0.25,
